Experiment [1] in a line: Inhibition of trypsin at 5 uM after 15 mins. The procedure, abridged:
(§1)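 Single-point screen: each enzyme incubated with inhibitor at 37 °C, then residual activity measured. Inhibition below 5% was scored as no inhibition.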

The target in experiment [2] is Chymotrypsin-like elastase family member 1 (Sus scrofa) (UniProt P00772). Nature of the experiment: Inhibition of porcine pancreatic elastase at 5 uM after 15 mins. Summed up:
as §1

Experiment [3] addresses T1, Neutrophil elastase (Homo sapiens) (UniProt P08246).
T1 sequence (whole entry): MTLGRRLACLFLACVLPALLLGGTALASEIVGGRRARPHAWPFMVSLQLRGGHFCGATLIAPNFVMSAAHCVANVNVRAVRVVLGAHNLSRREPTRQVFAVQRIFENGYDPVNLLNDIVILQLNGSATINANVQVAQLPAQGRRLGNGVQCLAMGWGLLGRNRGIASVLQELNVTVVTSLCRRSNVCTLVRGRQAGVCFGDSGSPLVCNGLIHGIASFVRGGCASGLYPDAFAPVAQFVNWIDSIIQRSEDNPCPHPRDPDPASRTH
Nature of the experiment: Inhibition of human neutrophil elastase at 5 uM after 15 mins. The procedure, abridged:
as §1

Experiment [4] in a line: Ratio of dissociation of enzyme-inhibitor-substrate complex to Ki for chymotrypsin.
The subject of another experiment is A549. Nature of the experiment: Antiproliferative activity against human A549 cells assessed as growth inhibition at 100 ug/ml after 72 hrs. The format is functional. The settings on record: A549, 72 h.
The subject of experiment [5] is LoVo. In words: Antiproliferative activity against human LoVo cells after 72 hrs. The format is functional, cell-based.
Experiment [6] has as its system MCF7. In words: Antiproliferative activity against human MCF7 cells after 72 hrs. The format is functional, cell-based. The settings on record: MCF7, 72 h.
The subject of experiment [7] is LoVo. In words: Antiproliferative activity against human multidrug-resistant LoVo cells assessed as growth inhibition at 100 ug/ml after 72 hrs. The format is functional.
The subject of experiment [8] is MCF7. Nature of the experiment: Antiproliferative activity against human MCF7 cells assessed as growth inhibition at 100 ug/ml after 72 hrs. The format is functional. The settings on record: MCF7, 72 h.
In experiment [9] the test system is LoVo. In words: Antiproliferative activity against human LoVo cells assessed as growth inhibition at 100 ug/ml after 72 hrs. The format is functional.

Among the data in ChEMBL document CHEMBL1681697, “Simple phosphonic inhibitors of human neutrophil elastase” (Bioorg Med Chem Lett, 2011) are inhibition, Ratio and IC50 values, retold here.

In brackets after ≈: the same amount, converted by molar mass.

Chymotrypsin-like elastase family member 1 (Sus scrofa), sequence (P00772 whole entry): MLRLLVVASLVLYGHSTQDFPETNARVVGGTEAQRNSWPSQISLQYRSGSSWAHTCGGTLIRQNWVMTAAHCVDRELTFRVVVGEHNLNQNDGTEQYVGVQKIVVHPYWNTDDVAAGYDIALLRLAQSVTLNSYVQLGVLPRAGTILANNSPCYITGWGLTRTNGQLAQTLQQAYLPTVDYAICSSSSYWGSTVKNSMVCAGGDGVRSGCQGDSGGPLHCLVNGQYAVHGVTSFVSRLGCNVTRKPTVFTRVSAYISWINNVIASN

Turning to `C[C@@H](NC(=O)OCc1ccccc1)P(=O)(Oc1ccc(C(C)(C)C)cc1)Oc1ccc(C(C)(C)C)cc1`, the inhibition in experiment [1] is less than 5%.
The compound `CCCC[C@@H](NC(=O)OCc1ccccc1)P(=O)(Oc1ccc(C(C)(C)C)cc1)Oc1ccc(C(C)(C)C)cc1` had an inhibition in experiment [1] of less than 5%.
In turn, `CSc1ccc(OP(=O)(Oc2ccc(SC)cc2)[C@H](NC(=O)OCc2ccccc2)C(C)C)cc1` showed an inhibition in experiment [2] of less than 5%.
With `CC(C)[C@@H](NC(=O)OCc1ccccc1)P(=O)(Oc1ccc(C(C)(C)CC(C)(C)C)cc1)Oc1ccc(C(C)(C)CC(C)(C)C)cc1`, the inhibition in experiment [2], in experiment [1] and in [3] was less than 5% throughout.
For the compound `CCC(NC(=O)OCc1ccccc1)P(=O)(Oc1ccc(Cl)cc1)Oc1ccc(Cl)cc1` (centres undefined), the Ratio in [4] is less than 50 M⁻¹ s⁻¹.
For `CCC[C@@H](NC(=O)OCc1ccccc1)P(=O)(Oc1ccc(OC)cc1)Oc1ccc(OC)cc1`, the inhibition in experiment [2] and in experiment [3] was less than 5% each time.
As for `COC(=O)c1ccc(OP(=O)(Oc2ccc(C(=O)OC)cc2)[C@@H](C)NC(=O)OCc2ccccc2)cc1`, the values for the inhibition at 100 µg/mL with A549 and in the experiment on LoVo [7] were 25% and 46%, respectively. In addition, the IC50 in the experiment on LoVo [5] amounted to 47 µg/mL (≈ 89.1 µM); with MCF7 [6], 40 µg/mL (≈ 75.8 µM). Also, the Ratio in [4] turned out to be 1530 M⁻¹ s⁻¹.
Turning to `CC(C)c1ccc(OP(=O)(Oc2ccc(C(C)C)cc2)[C@@H](C)NC(=O)OCc2ccccc2)cc1`, the inhibition in experiment [2] and in experiment [1] was less than 5% throughout.
With `CCC(NC(=O)OCc1ccccc1)P(=O)(Oc1ccc(C)cc1)Oc1ccc(C)cc1` (centres undefined), the inhibition in experiment [2] and in experiment [3] was less than 5% each time.
In turn, `COc1ccc(OP(=O)(Oc2ccc(OC)cc2)[C@@H](CC(C)C)NC(=O)OCc2ccccc2)cc1` yielded an inhibition in experiment [3] of less than 5%.
Regarding `Cc1ccccc1OP(=O)(Oc1ccccc1C)[C@@H](CC(C)C)NC(=O)OCc1ccccc1`, in experiment [2], the inhibition was less than 5%.
`CCCC[C@@H](NC(=O)OCc1ccccc1)P(=O)(Oc1ccccc1)Oc1ccccc1`: the inhibition in experiment [2] and in experiment [1] was less than 5% throughout.
With `CC(C)C[C@@H](NC(=O)OCc1ccccc1)P(=O)(Oc1ccc(Cl)cc1)Oc1ccc(Cl)cc1`, the inhibition in experiment [2] is less than 5%.
As for `CCC[C@@H](NC(=O)OCc1ccccc1)P(=O)(Oc1cccc(C)c1C)Oc1cccc(C)c1C`, the inhibition in experiment [2] and in experiment [3] was less than 5% in each case.
As for `CCCC[C@@H](NC(=O)OCc1ccccc1)P(=O)(Oc1ccc(SC)cc1)Oc1ccc(SC)cc1`, the inhibition in experiment [2] and in experiment [3] was less than 5% in each case.
As for `CCc1ccc(OP(=O)(Oc2ccc(CC)cc2)[C@@H](C)NC(=O)OCc2ccccc2)cc1`, the inhibition in experiment [2] and in experiment [1] was less than 5% throughout.
In the case of `Cc1ccc(C)c(OP(=O)(Oc2cc(C)ccc2C)[C@H](NC(=O)OCc2ccccc2)C(C)C)c1`, the inhibition in [2], in experiment [1] and in experiment [3] was less than 5% in each case.
On to `CCCC[C@@H](NC(=O)OCc1ccccc1)P(=O)(Oc1ccc(C(=O)OC)cc1)Oc1ccc(C(=O)OC)cc1`, for which the Ratio in [4] was less than 50 M⁻¹ s⁻¹.
Take `COc1ccc(OP(=O)(Oc2ccc(OC)cc2)[C@H](NC(=O)OCc2ccccc2)C(C)C)cc1`: in [1], the inhibition was less than 5%.
For the compound `CCC(NC(=O)OCc1ccccc1)P(=O)(Oc1ccccc1)Oc1ccccc1` (centres undefined), the inhibition in experiment [2] is less than 5%.
With `CCC(NC(=O)OCc1ccccc1)P(=O)(Oc1ccc(C(C)C)cc1)Oc1ccc(C(C)C)cc1` (centres undefined), the inhibition in experiment [1] is less than 5%.
For `CSc1ccc(OP(=O)(Oc2ccc(SC)cc2)[C@@H](CC(C)C)NC(=O)OCc2ccccc2)cc1`, the inhibition in experiment [2] is less than 5%.
For the compound `CCC[C@@H](NC(=O)OCc1ccccc1)P(=O)(Oc1ccc(C(=O)OC)cc1)Oc1ccc(C(=O)OC)cc1`, the inhibition at 100 µg/mL came to 40% in the experiment with A549 and 47% in the experiment with LoVo [7]. The IC50 in the experiment with LoVo [5] was found to be 47 µg/mL (≈ 84.6 µM); with MCF7 [6], 52 µg/mL (≈ 93.6 µM). For the same compound, the Ratio in experiment [4] was less than 50 M⁻¹ s⁻¹.
In the case of `Cc1ccc(C)c(OP(=O)(Oc2cc(C)ccc2C)[C@@H](CC(C)C)NC(=O)OCc2ccccc2)c1`, the inhibition in [3] is less than 5%.
For `C[C@@H](NC(=O)OCc1ccccc1)P(=O)(Oc1ccccc1)Oc1ccccc1`, the inhibition in experiment [2] and in experiment [1] was less than 5% throughout.
On to `CC(C)c1ccc(OP(=O)(Oc2ccc(C(C)C)cc2)[C@H](NC(=O)OCc2ccccc2)C(C)C)cc1`, for which the inhibition in experiment [2], in experiment [1] and in experiment [3] was less than 5% throughout.
On to `COC(=O)c1ccc(OP(=O)(Oc2ccc(C(=O)OC)cc2)[C@H](NC(=O)OCc2ccccc2)C(C)C)cc1`, for which, in experiment [2], the inhibition is less than 5%. The figures for the inhibition at 100 µg/mL in the experiment on A549 and in the experiment on LoVo [7] were 46% and 54%, respectively. The IC50 in the experiment on LoVo [5] is 32 µg/mL (≈ 57.6 µM); with MCF7 [6] it was 47 µg/mL (≈ 84.6 µM). Besides, the Ratio in experiment [4] was less than 50 M⁻¹ s⁻¹.
The compound `CCc1ccc(OP(=O)(Oc2ccc(CC)cc2)[C@H](NC(=O)OCc2ccccc2)C(C)C)cc1` displayed an inhibition in experiment [1] of less than 5%.
As for `CCC(NC(=O)OCc1ccccc1)P(=O)(Oc1ccc(C(=O)OC)cc1)Oc1ccc(C(=O)OC)cc1` (centres undefined), the inhibition at 100 µg/mL stood at 31% with A549, 49% in the experiment on MCF7 [8] and 38% in the experiment with LoVo [7]. The IC50 with LoVo [5] amounted to 73 µg/mL (≈ 135 µM). Further, the Ratio in experiment [4] stood at 1070 M⁻¹ s⁻¹.
Turning to `CC(C)[C@@H](NC(=O)OCc1ccccc1)P(=O)(Oc1ccccc1)Oc1ccccc1`, the inhibition in experiment [2], in [1] and in experiment [3] was less than 5% throughout.
Take `CCC(NC(=O)OCc1ccccc1)P(=O)(Oc1ccc(C)c(C)c1)Oc1ccc(C)c(C)c1` (centres undefined): the inhibition in [2] and in experiment [3] was less than 5% throughout.
`CC(C)(C)C(=O)Oc1ccc(S(=O)(=O)Nc2ccccc2C(=O)NCC(=O)O)cc1` [SIVELESTAT]: the inhibition at 100 µg/mL in the experiment on LoVo [9] came to 20%; in the experiment with MCF7 [8], 61%; in the experiment on LoVo [7] it was 15%.
Consider `CCC(NC(=O)OCc1ccccc1)P(=O)(Oc1ccc(C(C)(C)C)cc1)Oc1ccc(C(C)(C)C)cc1` (centres undefined), for which the inhibition in [2] and in [3] was less than 5% each time.
For the compound `CCC[C@@H](NC(=O)OCc1ccccc1)P(=O)(Oc1cc(C)c(C)c(C)c1)Oc1cc(C)c(C)c(C)c1`, the inhibition in experiment [2], in experiment [1] and in experiment [3] was less than 5% in each case.
On to `CCC[C@@H](NC(=O)OCc1ccccc1)P(=O)(Oc1cc(C)cc(C)c1C)Oc1cc(C)cc(C)c1C`, for which the inhibition in experiment [2] and in experiment [3] was less than 5% in each case.
As to `COC(=O)c1ccc(OP(=O)(Oc2ccc(C(=O)OC)cc2)[C@@H](CC(C)C)NC(=O)OCc2ccccc2)cc1`, the inhibition at 100 µg/mL amounted to 22% in the experiment with LoVo [9], 3% in the experiment on A549, 8% in the experiment with MCF7 [8] and 6% in the experiment on LoVo [7]. In addition, in [4], the Ratio was less than 50 M⁻¹ s⁻¹.
Consider `CSc1ccc(OP(=O)(Oc2ccc(SC)cc2)[C@@H](C)NC(=O)OCc2ccccc2)cc1`, for which the inhibition in experiment [2] and in [1] was less than 5% throughout.
As to `CCc1ccc(OP(=O)(Oc2ccc(CC)cc2)C(CC)NC(=O)OCc2ccccc2)cc1` (centres undefined), in experiment [2], the inhibition was less than 5%.
`CC(C)[C@@H](NC(=O)OCc1ccccc1)P(=O)(Oc1ccc(C(C)(C)C)cc1)Oc1ccc(C(C)(C)C)cc1`: the inhibition in experiment [2] and in experiment [1] was less than 5% throughout.
Consider `CC(C)[C@@H](NC(=O)OCc1ccccc1)P(=O)(Oc1ccc(S(C)(=O)=O)cc1)Oc1ccc(S(C)(=O)=O)cc1`, for which the inhibition at 100 µg/mL with LoVo [9] was found to be 15%; in the experiment with A549, 5%; with MCF7 [8], 19%. Further, the Ratio in [4] came to 707 M⁻¹ s⁻¹.
